From ChEMBL document CHEMBL3877298, “Discovery of benzimidazole derivatives as modulators of mitochondrial function: A potential treatment for Alzheimer's disease” (Eur J Med Chem, 2017)

Molecular target: Translocator protein (Mus musculus) (UniProt P50637)
Assay: Inhibition of TSPO in mouse HT22 cells assessed as protection against amyloid beta (1 to 42)-induced mitochondrial membrane potential loss by measuring recovery of mitochondrial membrane potential at 5 uM preincubated for 10 mins followed by amyloid beta (1 to 42) addition measured every 1 hr for 3 hrs by JC1 staining based fluorescence assay relative to control
Type: cell-based
Set-up: scale not given: the % may be the effect or the level left
Details: HT-22
How it was run: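 HT22 cells at 30,000 per well were loaded with 7.5 µM JC-1 in phenol red-free Opti-MEM for 1 h 15 min at 37 °C, then washed. Cells were treated with compound (5 µM) and Aβ1-42 (5 µM); vehicle wells received DMSO. Green (485/535) and red (560/595) fluorescence were read hourly for 3 h. Recovery was normalised between Aβ-damaged (0%) and normal (100%) ratio.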

Sequence of Translocator protein (Mus musculus) (P50637 whole entry, looked up): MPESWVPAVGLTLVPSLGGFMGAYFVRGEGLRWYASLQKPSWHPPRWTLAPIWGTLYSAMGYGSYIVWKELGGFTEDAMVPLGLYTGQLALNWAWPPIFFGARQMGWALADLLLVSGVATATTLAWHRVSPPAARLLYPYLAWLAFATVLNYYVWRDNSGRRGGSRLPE

Structure (SMILES)	Activity
CC(C)(C)c1cc(NC(=O)Cn2c(Cc3ccc(Cl)c(Cl)c3)nc3ccccc32)cc(C(C)(C)C)c1	42%
Cc1cccc(C(C)(C)C)c1NC(=O)Cn1c(-c2cc(Cl)ccc2Cl)nc2ccccc21	41%
O=C(Cn1c(-c2cc(Cl)ccc2Cl)nc2cc(Cl)ccc21)Nc1cc(Cl)cc(Cl)c1	77%
O=C(CCn1c(-c2ccc(Cl)cc2)nc2ccccc21)Nc1ccccc1F	65%
Cc1ccc(C(C)C)c(OC[C@H](O)Cn2c(Cc3ccccc3)nc3ccccc32)c1	53%
O=C(Cn1c(-c2ccccc2)nc2ccccc21)Nc1cc(Cl)cc(Cl)c1	69%
Cc1cccc(C(C)(C)C)c1NC(=O)Cn1c(Cc2ccccc2)nc2ccccc21	38%
COc1ccc(NC(=O)Cn2c(SCc3cc(C)ccc3C)nc3ccncc32)c(OC)c1OC	43%
CC(C)(C)c1cc(NC(=O)Cn2c(Cc3ccccc3)nc3ccccc32)cc(C(C)(C)C)c1	29%
COc1ccc(OC)c(-c2nc3ccccc3n2CC(=O)Nc2cc(C(C)C)ccc2C)c1	41%
O=C(Cn1c(Cc2ccccc2)nc2ccccc21)Nc1cc(Oc2ccc(-c3ccccc3)cc2)ccc1F	0%
COc1ccc(OC)c(-c2nc3ccccc3n2CC(=O)Nc2cc(Oc3ccc(-c4ccccc4)cc3)ccc2F)c1	0%
Cc1ccc(C(C)C)cc1NC(=O)Cn1c(Cc2ccccc2)nc2ccccc21	24%
Cc1ccc(C(C)C)cc1NC(=O)Cn1c(Cc2ccc(Cl)c(Cl)c2)nc2ccccc21	57%
O=C(Cn1c(-c2cc(Cl)ccc2Cl)nc2ccc(Cl)cc21)Nc1cc(Cl)cc(Cl)c1	18%
CCCN(CCC)C(=O)Cn1c(SCc2cccc(Cl)c2)nc2ccncc21	34%

Further lines, results first:

Activity	Structure (SMILES)
46%	O=C(NCCCc1cccs1)c1ccc(Cn2c(SCc3ccc(F)cc3)nc3ncccc32)cc1
86%	CN1CCN(CCCNC(=O)c2ccc(Cn3c(Cc4c(Cl)cccc4Cl)nc4ccccc43)cc2)CC1
30%	Cc1c(Cl)cccc1NC(=O)Cn1c(SCc2ccccc2F)nc2ccncc21
61%	CCN1CCCC1CNC(=O)c1ccc(Cn2c(SCc3ccc(F)cc3)nc3ncccc32)cc1 (stereo unspecified)
-7%	O=C(Cn1c(SCc2ccc(F)cc2)nc2ncccc21)Nc1ccc2c(c1)OCO2
23%	CCCSCCNC(=O)c1ccc(Cn2c(SCc3ccccc3)nc3ncccc32)cc1
43%	CC[C@@H](C(=O)Nc1ccccc1OC)n1c(SCc2ccc(C)cc2)nc2ccncc21
25%	CCC1CCCCN1C(=O)Cn1c(SCc2cccc(C(F)(F)F)c2)nc2ncccc21 (stereo unspecified)
47%	O=C(NCCN1CCOCC1)c1ccc(Cn2c(SCc3ccc(F)cc3)nc3ncccc32)cc1
-1%	C=CCN(C(=O)Cn1c(SCc2ccc(F)cc2)nc2ccncc21)c1ccccc1
45%	O=C(NCCN1CCCCC1)c1ccc(Cn2c(SCc3ccc(F)cc3)nc3ncccc32)cc1
37%	O=C(c1ccc(CSc2nc3ncccc3n2Cc2ccc(F)cc2)cc1)N1CCCCC1
73%	CN(C)C(=O)c1ccc(Cn2c(Cc3c(Cl)cccc3Cl)nc3ccccc32)cc1
58%	CCCSCCCNC(=O)c1ccc(CSc2nc3ncccc3n2Cc2cccc(C)c2)cc1
27%	COc1ccc(NC(=O)Cn2c(SCc3ccc(C)cc3)nc3ccncc32)c(OC)c1OC
15%	Cc1ccc(Cn2c(SCc3ccc(F)cc3)nc3ncccc32)cc1
52%	O=C(NCCCc1ccco1)c1ccc(Cn2c(SCc3ccc(F)cc3)nc3ncccc32)cc1
34%	COc1ccc(CC(=O)Cn2c(SCc3ccc(F)cc3)nc3ccncc32)c(OC)c1
68%	CCN1CCCC1CNC(=O)c1ccc(Cn2c(CC(=O)Nc3cc(C(C)C)ccc3C)nc3ccccc32)cc1 (stereo unspecified)
38%	CCN(CC)CCCNC(=O)c1ccc(Cn2c(SCc3ccc(F)cc3)nc3ncccc32)cc1
